From PubChem BioAssay
An excerpt weighted towards active compounds, which were near 1.8% of everything screened.
M4 PAM = potentiates acetylcholine response at human M4 receptor | 360,000 compounds, 0.4% hits | AID 624126 | CHO-K1 hM4/Gqi5, Fluo-8 calcium fluorescence, ACh EC20; 0% = ACh EC20, 100% = maximal ACh | activation, % at 3 µM;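 active = activation above its plate's cutoff, the mean activation of sample wells plus 3 SD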
CHRM4 antagonist = CHRM4 antagonism in calcium assay; CHO-hM4 cells, ACh EC80, Fluo-8 calcium fluorescence; 360,000 compounds, 0.73% hits; inhibition, % at 3 µM; AID 624125;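 active = inhibition above its plate's cutoff, the mean inhibition of sample wells plus 3 SD, cut at about 27% in these data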
CHRM4 agonist = agonists of human muscarinic M4 receptor (CHRM4) | P08173 | CHO-K1 hM4/Gqi5, Fluo-8 calcium fluorescence; vehicle 0%, full acetylcholine response 100% | activation, % at 3 µM | 360,000 compounds, 0.14% hits;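 active = activation above the run mean over all test wells plus 3 SD, cut at about 32% in these data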;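 also: peak over basal fluorescence ratio per well then scaled between controls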
M5 ag = agonists of human muscarinic M5 receptor (CHRM5); CHO-K1 hM5 cells, Fluo-8 calcium fluorescence; 0% DMSO wells, 100% maximal acetylcholine response; P08912; AID 624037; activation, % at 3 µM; 360,000 compounds, 0.19% hits;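 active = activation above the run's mean over test compounds plus 3 SD, cut at about 23% in these data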;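 also: signal is peak over basal fluorescence ratio across the kinetic read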
Target sequence (P08912 whole entry, looked up): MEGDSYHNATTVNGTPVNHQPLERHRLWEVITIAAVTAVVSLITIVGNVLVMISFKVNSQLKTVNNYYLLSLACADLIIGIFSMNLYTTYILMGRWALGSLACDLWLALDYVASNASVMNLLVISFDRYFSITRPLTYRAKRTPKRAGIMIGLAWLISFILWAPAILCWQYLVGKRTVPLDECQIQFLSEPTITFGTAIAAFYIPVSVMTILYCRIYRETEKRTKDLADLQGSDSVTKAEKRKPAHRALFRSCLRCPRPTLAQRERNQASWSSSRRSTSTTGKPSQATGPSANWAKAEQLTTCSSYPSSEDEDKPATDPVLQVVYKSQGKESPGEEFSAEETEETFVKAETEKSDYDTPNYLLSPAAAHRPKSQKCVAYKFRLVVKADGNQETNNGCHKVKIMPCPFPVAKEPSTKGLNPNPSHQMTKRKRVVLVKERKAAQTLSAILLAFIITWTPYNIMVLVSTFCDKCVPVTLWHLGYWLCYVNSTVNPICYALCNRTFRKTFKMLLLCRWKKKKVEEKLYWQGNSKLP
M5 PAM = positive allosteric modulators of human muscarinic M5 receptor. AID 624038. P08912. CHO-K1 hM5, Fluo-8 calcium, ACh EC20 PAM; 0% = ACh EC20, 100% = ACh EC100. activation, % at 3 µM. 360,000 compounds, 0.3% hits;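 active = activation above the run cutoff, the mean activation of all test compounds plus 3 SD, cut at about 18% in these data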
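System: CHO-K1 hM5 cells. Reagent: acetylcholine, EC20 level. Compound dosing: single dose, 3 µM nominal final test concentration. Timing: Post-acetylcholine fluorescence recording 140 s. Detection: Fluo-8 calcium fluorescence. Read-out: % activation, ACh-normalized. Benchmarks: ACh EC20 and EC100 wells. Repeats: singlicate, one well per test compound.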
M5 antag = antagonists of human muscarinic M5 receptor (CHRM5); P08912; CHO-hM5 cells, Fluo-8 calcium fluorescence, ACh EC80; inhibition, % at 3 µM; 360,000 compounds, 0.59% hits;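 active = inhibition above a per-plate cutoff, the mean of that plate's test compounds plus 3 SD, cut at about 27% in these data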
Numbers stand for hits; – = inactive.

SMILES	M4 PAM	CHRM4 antagonist	CHRM4 agonist	M5 ag	M5 PAM	M5 antag
COc1cccc(C2CC(c3ccccc3)=NN2S(=O)(=O)c2ccc(C)cc2)c1OC (centres undefined)	–	–	–	–	27	–
Cc1nn(CC(=O)NCCCc2ccccc2)c(=O)c2cccn12	–	–	–	–	–	–
NC(=O)CC(NC(=O)Cc1cccc2ccccc12)c1ccc(NCc2ccc(F)c(F)c2)c([N+](=O)[O-])c1 (centres undefined)	24	–	–	–	–	–
CCCCN1C(=O)C(CC(=O)NCCN2CCOCC2)CC(C(=O)N(CC)CC)=C1C (centres undefined)	–	–	–	–	–	–
c1ccc(NCCC2OCC3(CO2)COC(CCNc2ccccc2)OC3)cc1 (centres undefined)	–	–	–	–	–	29
Cc1ccc2c(c1)cc1c(=O)n(CC(=O)NCc3ccccn3)nc(C)n12	–	–	–	–	–	–
O=C(Cc1ccc(Cl)cc1)Nc1ccccc1C(=O)N1CCCCC1	–	–	–	–	–	28
CCCCCN1C=CC=C/C1=C\C=C(C#N)C#N	–	–	–	–	–	–
C=CCNC(=O)C(=O)Nc1ccc2c(c1)N(S(=O)(=O)c1cccs1)CCC2	–	–	–	–	–	–
O=C(N1CCCC1)N1CCN(S(=O)(=O)c2ccccc2)CC1	–	–	–	–	–	–
CCCCC(=O)NC(=S)NNC(=O)c1ccc(Cl)cc1Cl	–	–	–	–	–	–
COc1cccc2c1oc1c(SCc3nc4ccccc4[nH]3)nc(C)nc12	–	–	–	–	–	–
C/C(=N\OCc1ccc(C#N)cc1)c1ccc(S(=O)(=O)N(C)C)cc1	–	–	–	–	–	28
Cc1oc2c(CN3CCCC3)c(O)ccc2c(=O)c1-c1ccc(Br)cc1	–	70	–	–	–	–
Cc1ccc(/C=C/C(=O)OCC(=O)N(C)c2c(N)n(Cc3ccccc3)c(=O)[nH]c2=O)o1	–	–	–	–	–	–
Cc1cc(OC(=O)c2cccc(F)c2)c([N+](=O)[O-])c(=O)[nH]1	–	–	–	–	–	–
O=C(O)c1cccc(-c2ccc(/C=N/Nc3ccc([N+](=O)[O-])cc3)o2)c1	–	27	–	34	–	34
Cc1cc(C)c2c(=O)n(CC(=O)Nc3ccc(Cl)cc3)sc2n1	–	30.7	61.0	–	–	–
CN1CCN(C(=S)SCc2nc(N)nc(Nc3ccc(F)cc3)n2)CC1	–	–	–	–	–	–
Cc1cc2nc(C(C)(C)C)c(CC3CCCCC3)n2c(C)c1Br	–	–	–	–	–	–
N#Cc1ccccc1OCC(=O)NC(=O)NC1CCS(=O)(=O)C1 (centres undefined)	–	–	–	–	–	–
Cc1ccc(S(=O)(=O)NC(=O)C2(C)CCN2C(=O)Cc2ccc(Cl)cc2Cl)cc1 (centres undefined)	–	–	–	–	–	–
COc1ccc(CCNC(=O)C2CCC(C(C)(C)C)CC2)cc1OC (centres undefined)	–	–	–	–	–	–
CN(C)N(Cc1ccccc1)C(=O)C(O)(c1ccccc1)c1ccccc1	–	–	–	–	–	–
CCCC(=O)OCCNc1cc(Sc2nc3ccccc3[nH]2)c2nonc2c1[N+](=O)[O-]	–	55	–	–	–	34
SMILES	M4 PAM	CHRM4 antagonist	CHRM4 agonist	M5 ag	M5 PAM	M5 antag
COc1cc(/C=C2\SC(=S)N(CCC(=O)Nc3cccc(O)c3)C2=O)cc(OC)c1OC	–	–	–	–	–	27.2
Cc1cccn2cc(CNS(=O)(=O)c3ccc4ccccc4c3)nc12	–	–	–	–	–	–
CCOc1ccccc1NC(=O)CSc1nc2cc(O)ccc2c(=O)n1-c1ccc(OC)c(OC)c1	–	–	–	–	–	–
CCCCOC(=O)C1CN(c2ccccc2)N=C1C(=O)OCC (centres undefined)	20	–	–	–	–	–
Oc1ccc(Cl)cc1C=Nc1ccc2c3c(cccc13)CC2	–	36	71	53	–	35
Cc1cc(S(=O)(=O)c2ccc(Cl)cc2)nc(S(=O)(=O)c2ccc(Cl)cc2)c1C#N	–	87.5	–	–	–	–
CCC(C)c1ccc(OCCCCN2CCOCC2)cc1 (centres undefined)	–	–	–	–	–	–
Cc1ccc(-c2c[n+](CC(=O)Nc3c(C)cccc3C)c3n2CCC3)cc1	–	–	–	–	–	–
OC(c1cccc(Cl)c1)c1ncc(-c2ccc(C(F)(F)F)cc2)[nH]1 (centres undefined)	–	–	–	–	–	–
CC(=O)Nc1c(NC(C)C)c2ccccc2oc1=O	–	–	–	–	22	–
O=S(=O)(Nc1ccc(F)cc1)c1ccc(S(=O)(=O)N2CCOCC2)cc1	–	–	–	27.0	–	–
COc1cc(/C=C2\SC(=S)N(NC(=O)c3ccc(O)cc3)C2=O)ccc1O	–	27	94	60	–	–
